Sampled rows, rich in hits. Any-hit rate of the full collection: about 2.5%.
NadD block – inhibitors of S. aureus NadD, primary screen, biochemical, colorimetric, uHTS. hit rate 0.78% among 360,000. inhibition, % at 20 µM. Nicotinate-nucleotide adenylyltransferase NadD (Staphylococcus aureus N315). purified NadD enzyme, colorimetric absorbance read-out; in the data active = inhibition above about 26%
B2AR ag – beta2AR agonists driving receptor internalization, primary screen, cell-based, FAP fluorogen, flow cytometry; Am2.2-beta2AR cells; response, % (no concentration beside the values); hit rate 0.43% among 340,000;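 active = response above a set limit, near 3 SD of response in nonfluorescent compounds, cut at about 42% in these data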
ABHD5-PLIN5 inh – ABHD5-PLIN5 interaction inhibitors, primary screen, cell lysate, split luciferase complementation, luminescence; Perilipin-5 (Homo sapiens) + 1-acylglycerol-3-phosphate O-acyltransferase ABHD5 (Homo …; Split G. princeps luciferase complementation, 4 h; inhibition, % at 4 µM; hit rate 0.78% among 360,000; AID 602281, 2012;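 active = inhibition above the mean inhibition across every tested compound plus 3 SD, cut at about 22% in these data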
GRK2 inh – compounds blocking aptamer binding on GRK2 – biochemical, human GRK2, bead flow cytometry, HTS, primary screen; Beta-adrenergic receptor kinase 1 (Homo sapiens), P25098; FAM-aptamer displacement from GRK2; inhibition of aptamer binding, % at 10 µM; hit rate 0.59% among 330,000; AID 488847, 2010;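 active = inhibition of aptamer binding above 40%, roughly 3 SD of noise, on plates passing a quality check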;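 also: median bead fluorescence of bound FAM aptamer so fluorescent compounds give negative values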
SENP1 inh – human SENP1 catalytic domain inhibitors, primary screen, biochemical, FRET, uHTS | Sentrin-specific protease 1 (Homo sapiens), Q9P0U3 | recombinant SENP1 catalytic domain, CyPet-SUMO1-YPet FRET cleavage | inhibition, % at 10 µM | hit rate 0.21% among 360,000;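 active = inhibition at least 30% at 10 µM, raw YFP signal under a set limit, fluorescence ratio 0.5 to 1.5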
Target sequence (Q9P0U3 419-644 limits assumed): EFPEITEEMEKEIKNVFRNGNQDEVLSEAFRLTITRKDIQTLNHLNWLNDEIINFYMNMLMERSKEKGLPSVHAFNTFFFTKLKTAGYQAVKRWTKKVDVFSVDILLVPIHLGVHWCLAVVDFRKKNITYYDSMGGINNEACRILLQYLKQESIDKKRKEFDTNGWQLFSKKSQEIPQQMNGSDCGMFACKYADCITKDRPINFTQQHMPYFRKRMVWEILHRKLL
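Compound: 10 µM single point, 0.5% DMSO; Test system: hSENP1 catalytic domain, recombinant; Timing: 50 min reaction at room temperature; Technique: FRET, CFP and YFP emission; Control set: no-enzyme wells low, DMSO-plus-enzyme wells high control.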
GRK2 inh confirm – GRK2 aptamer-displacing inhibitors, retest, confirmation, biochemical, cherry pick 1, bead flow cytometry; shares compounds with GRK2 inh; bead-bound GRK2, FAM-aptamer displacement; aptamer displacement, % at 10 µM; hit rate 4% among 2,000;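 active = aptamer displacement above 40%, near three times the noise of non-fluorescent compounds, on plates passing quality checks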;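 also: negative values mostly reflect intrinsic compound fluorescence rather than true enhancement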
Aptamer quench SP – aptamer fluorescence quenching in GRK2 counter-screen; AID 504580; Carboxyfluorescein RNA aptamer on beads, flow cytometry quenching; active compounds read low; fluorescence response (% of DMSO), % at 10 µM; 2,000 tested, under 10 active; shares compounds with GRK2 inh;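 active = compounds that quench the bead-bound fluorescent RNA probe, cutting fluorescence to under half of the solvent control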;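 also: counterscreen run without GRK2 so only probe quenching by compound is measured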
Each line names hits and unclear results; the compound was inactive in the other large screens (follow-up assays come after a bar, where shown).

Cc1cc2cc(CNS(=O)(=O)c3ccccc3)ccc2n1C	GRK2 inh 54 | GRK2 inh confirm inactive | Aptamer quench SP inactive
Cc1ccc(S(=O)(=O)N2CCOCC2)cc1NC(=O)COC(=O)/C=C/c1ccco1	GRK2 inh 63 | GRK2 inh confirm inactive | Aptamer quench SP inactive
NS(=O)(=O)c1ccc(NC(=O)CN2CCN(S(=O)(=O)/C=C/c3ccccc3)CC2)cc1	GRK2 inh 54 | GRK2 inh confirm inactive | Aptamer quench SP inactive
Cc1cc(C)cc(NC(=O)C(OC(=O)c2cccs2)c2ccccc2)c1 (centres undefined)	none
COc1ccc2c(c1OC)C(=O)OC2N1C(=O)CC[C@H]1C(=O)Nc1ccc(F)cc1F (some centres undefined)	none
CC1CCC(NC(=O)N(CCCl)N=O)CC1 (centres undefined)	none | GRK2 inh confirm inactive | Aptamer quench SP inactive
Cc1ccc(O)c(-c2cc(C(=O)Nc3ccc(S(=O)(=O)Nc4nc(C)cc(C)n4)cc3)[nH]n2)c1	none
CCN(CC)C(=O)c1csc([C@@H]2O[C@H](CO)[C@H](O)[C@H](O)[C@H]2O)n1	none (no result: B2AR ag, GRK2 inh)
C=CCn1c(NC(=O)c2ccccc2Cl)c(C#N)c2nc3ccccc3nc21	GRK2 inh 43.0 | GRK2 inh confirm inactive | Aptamer quench SP inactive
O=C(NCc1ccccc1)C1CCCN(S(=O)(=O)c2ccc(-n3cnnn3)cc2)C1 (centres undefined)	none
Cc1nnc(Nc2ccc(C(=O)NCCO)cc2)c2ccccc12	GRK2 inh 49 | GRK2 inh confirm inactive | Aptamer quench SP inactive
Cc1cc(=O)n2nc(N3CCCC(C(=O)NCc4ccccc4Cl)C3)sc2n1 (centres undefined)	none | GRK2 inh confirm inactive | Aptamer quench SP inactive
O=C(COC(=O)CNC(=O)c1ccc([N+](=O)[O-])o1)Nc1ncc(Cl)cc1Cl	GRK2 inh 55 | GRK2 inh confirm inactive | Aptamer quench SP inactive
Cc1cc(=O)n2nc(N3CCCC(C(=O)NCc4ccccc4C)C3)sc2n1 (centres undefined)	none | GRK2 inh confirm inactive | Aptamer quench SP inactive
COc1ccc2c(c1)C(C)(Cc1ccc(C(=O)c3ccccc3)cc1)C(=O)N2 (centres undefined)	none (no result: B2AR ag, GRK2 inh)
CCOC(=O)C1CCN(Cc2ccc(OC)c(C)c2OC)CC1	none
C[C@@H]1CN([C@@H](C)CO)C(=O)CCCn2nncc2CO[C@H]1CN(C)S(=O)(=O)c1ccc(C#N)cc1	none (no result: B2AR ag, GRK2 inh)
O=C(N/N=C/C(Cl)=C/c1ccccc1)c1ccc2c(c1)OCO2	none
CN(CC(=O)NCCc1ccc(S(N)(=O)=O)cc1)S(=O)(=O)c1ccc(Br)s1	GRK2 inh 90.0 | GRK2 inh confirm inactive | Aptamer quench SP inactive
CC(C)N(Cc1ccccc1)C(=O)COC(=O)c1ccc(O)cc1	none
O=C(N/N=C/c1cc([N+](=O)[O-])ccc1N1CCCCCC1)c1ccccn1	GRK2 inh 84.0 | GRK2 inh confirm inactive | Aptamer quench SP inactive
CCOC(=O)C1=C(COC(=O)CSc2ccc(C)cc2C)NC(=O)NC1C (centres undefined)	none (no result: GRK2 inh)
O=C(O)c1ccc2c(c1)[C@@H]1C=CC[C@@H]1[C@H](c1ccccn1)N2	GRK2 inh 42 | GRK2 inh confirm inactive | Aptamer quench SP inactive
O=C1CCC(C(=O)N2CCCCCC2)CN1Cc1cccc(C(F)(F)F)c1 (centres undefined)	none
O=S(=O)(c1ccccc1)N(CC(F)(F)F)c1ccc(C(O)(C(F)(F)F)C(F)(F)F)cc1	none (no result: B2AR ag, GRK2 inh)
COC(=O)c1cc(NC(=O)CN2C(=O)C(=O)N(C3CCCC3)C2=O)cc(C(=O)OC)c1	none
COc1ccc(C(N)CCc2ccc(C)o2)cc1 (centres undefined)	GRK2 inh 79 | GRK2 inh confirm inactive | Aptamer quench SP inactive
C#CCOCCOCCOCCNc1nc(N2CCN(C(=O)Cn3cc(CCCCN)nn3)CC2)nc(N2CCN(C(=O)[C@H](C)n3cc(CCC(=O)O)nn3)CC2)n1	none (no result: GRK2 inh)
COc1cccc(C(=O)NCc2ccc3c(c2)cc(C)n3C)c1	GRK2 inh 84 | GRK2 inh confirm inactive | Aptamer quench SP inactive
NC(=O)c1ccc(N2CCNC(=O)C2)c([N+](=O)[O-])c1	none
Cn1cnnc1SCC(=O)Nc1ccc(S(N)(=O)=O)cc1	none
CC(C)C(=O)N[C@@H]1c2ccccc2CC[C@@H]1O	none

Source: PubChem (several laboratories)
